Assay outcomes from PubChem.
Sampled rows, rich in hits. Any-hit rate of the full collection: about 2.7%.
ASAP1 inh – blocks human ASAP1-stimulated Arf1 GTP hydrolysis; AID 624377; inhibition, % at 16.5 µM; GDP FP detection; hit rate 0.19% among 360,000; in the data active means inhibition above about 25%;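 further: 0% = vehicle with enzyme and substrate and 100% = no enzyme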
Target sequence (Q9ULH1 325-724 limits assumed): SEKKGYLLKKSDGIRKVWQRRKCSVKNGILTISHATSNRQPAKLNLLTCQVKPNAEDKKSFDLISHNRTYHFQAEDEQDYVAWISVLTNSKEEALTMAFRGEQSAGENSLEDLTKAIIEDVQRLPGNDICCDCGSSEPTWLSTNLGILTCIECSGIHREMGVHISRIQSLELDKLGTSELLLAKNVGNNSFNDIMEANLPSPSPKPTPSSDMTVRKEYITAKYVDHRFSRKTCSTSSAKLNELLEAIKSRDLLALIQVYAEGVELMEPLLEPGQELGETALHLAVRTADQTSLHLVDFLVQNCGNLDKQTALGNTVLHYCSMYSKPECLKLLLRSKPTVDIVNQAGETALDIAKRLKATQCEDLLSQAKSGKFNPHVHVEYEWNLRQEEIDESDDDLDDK
Rev-erbA mod – modulators of human Rev-erb alpha DNA binding; P20393; Rev-erbα–FITC-DNA binding, fluorescence polarization, 90 min; activity, % at 10 µM; hit rate 0.79% among 370,000;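 active means activity above about 14%, limit read from the data; passing the limit was not always enough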;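 further: 0% = DMSO wells with 35 nM protein and 100% = DMSO wells with 750 nM protein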
HGIII-sPLA2 inh – Inhibits HGIII-sPLA2 liposome hydrolysis, primary screen. Q9NZ20. QFRET BODIPY PC-A2 liposome hydrolysis, fluorescence. inhibition, % at 12.2 µM. hit rate 0.56% among 370,000;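 active means inhibition above mean plus 3 SD of compounds lying within the high and low control bounds, cut at about 19% in these data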;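 further: 0% = median of test compound wells and 100% = no enzyme DMSO wells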
bovine MsrA act – activators of bovine methionine sulfoxide reductase A. hit rate 0.3% among 360,000. AID 602163. purified bovine MsrA, absorbance read-out. activation, % at 10.6 µM; in the data active means activation above about 7.5%;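 further: 0% = vehicle and 100% = reference activator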
ARFGAP1 inh – inhibits rat ARF GTPase activating protein 1; Q62848; Arfgap1-stimulated ARF1 GTP hydrolysis, GDP FP detection; inhibition, % at 16.5 µM; hit rate 0.26% among 360,000; AID 651572;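 active means inhibition above a per-plate limit, mean inhibition of low control wells plus 3 SD, cut at about 25% in these data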;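 further: 0% = DMSO wells with enzyme and 100% = wells lacking Arfgap1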
Target sequence (Q62848 1-136 limits assumed): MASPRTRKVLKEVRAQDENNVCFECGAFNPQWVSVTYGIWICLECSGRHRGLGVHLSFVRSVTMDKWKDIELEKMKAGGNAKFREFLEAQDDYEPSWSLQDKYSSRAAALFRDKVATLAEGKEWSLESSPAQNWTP
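Material – truncated rat Arfgap1 GAP domain · Buffer or medium – HEPES-based buffer, pH 7.5 · Reagent – human ARF1(Δ1-17)-GTP substrate · Dosing – 16.5 µM single point, 1.26% DMSO · Schedule – GTP hydrolysis reaction 2 h at 25 °C · Technique – GDP detection by fluorescence polarization · Benchmarks – No-Arfgap1 wells (100%) versus DMSO full-reaction wells (0%) · Repeats – single replicate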
MsrA inhibitor – inhibits bovine methionine sulfoxide reductase A. purified bovine MsrA, absorbance read-out. inhibition, % at 15.5 µM. hit rate 0.75% among 360,000. AID 651718; in the data active means inhibition above about 4.5%;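 further: 0% = vehicle wells with enzyme and 100% = reference inhibitor wells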
ARFGAP1 confirm – rat ARFGAP1 inhibition, confirmed; hit rate 30% among 890; shares compounds with ARFGAP1 inh; ARFGAP1-stimulated ARF1 GTP hydrolysis, GDP tracer FP; inhibition, % at 16.5 µM;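 active means average inhibition over triplicates above the hit cutoff set in the earlier primary screen, cut at about 25% in these data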;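 further: 0% = Arfgap1 plus ARF1-GTP with DMSO and 100% = wells lacking Arfgap1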
* hit, by the source's call.

`O=C1NC(c2ccccc2)(c2ccccc2)C(=O)N1COP(=O)(O)O` gave Rev-erbA mod -5.
Screening COC(=O)[C@]12C[C@H](CC(=O)NCc3ccccc3)C(=O)N(Cc3cccc4ccccc34)C1=C[C@H](COCc1ccccc1)O[C@@H]2C returned Rev-erbA mod 5 and HGIII-sPLA2 inh -28.
For O=C(Nc1ccncc1)c1cc(-c2ccccc2)nc2ccccc12 the results were ASAP1 inh -3, Rev-erbA mod 4, HGIII-sPLA2 inh 2, bovine MsrA act -2, ARFGAP1 inh -7 and MsrA inhibitor 1.
Screening CCn1c(C)c(C(C)=O)c(N2CCN(c3ccc(OC)cc3)CC2)nc1=S returned ASAP1 inh 2, Rev-erbA mod -11, HGIII-sPLA2 inh -8, bovine MsrA act -9, ARFGAP1 inh 41*, MsrA inhibitor 0 and ARFGAP1 confirm 3.
Screening Cc1cnc2nc(-c3ccccc3)ccc2c1 returned ASAP1 inh 4, Rev-erbA mod -5, HGIII-sPLA2 inh 3, bovine MsrA act -4, ARFGAP1 inh 26*, MsrA inhibitor 1 and ARFGAP1 confirm 3.
`CC1=Nc2cc([N+](=O)[O-])ccc2NC(C)(C)C1` gave ASAP1 inh 6, Rev-erbA mod 7, HGIII-sPLA2 inh 4, bovine MsrA act -4, ARFGAP1 inh 4 and MsrA inhibitor 1.
COc1ccccc1N1CCN(C(=O)c2cc3n(n2)C(C(F)(F)F)CC(c2ccco2)N3)CC1 (centres undefined) was read as ASAP1 inh 0, Rev-erbA mod -4, HGIII-sPLA2 inh -12, bovine MsrA act 4, ARFGAP1 inh 30*, MsrA inhibitor 0 and ARFGAP1 confirm -3.
C/C(=N/NC(=O)c1cccs1)c1ccc(NC(=O)COc2ccc(Cl)cc2Cl)cc1 was read as ASAP1 inh 9, Rev-erbA mod -6, HGIII-sPLA2 inh 0, bovine MsrA act -10, ARFGAP1 inh 38*, MsrA inhibitor 1 and ARFGAP1 confirm 53*.
For CN1CCN(c2ccc(-c3cc(NC=O)c4ncc(-c5ccc(F)c(Cl)c5)n4c3)cc2)CC1 the results were ASAP1 inh 1, Rev-erbA mod -2, HGIII-sPLA2 inh 7, bovine MsrA act 1, ARFGAP1 inh 8 and MsrA inhibitor 2.
Screening CCCCNc1nc2ccccc2n1CC(=O)N1CCc2ccccc2C1 returned ASAP1 inh 6, Rev-erbA mod 0, HGIII-sPLA2 inh -6, bovine MsrA act 1, ARFGAP1 inh 47*, MsrA inhibitor 0 and ARFGAP1 confirm 4.
For COc1ccc(CCNC(=O)c2ccccc2C(=O)NCCc2ccc(OC)cc2)cc1 the results were ASAP1 inh -13, Rev-erbA mod -2, HGIII-sPLA2 inh 5, bovine MsrA act -2, ARFGAP1 inh 5 and MsrA inhibitor 1.
Screening COc1ccc(C(=O)NNC(=S)NC(=O)/C=C/c2cccs2)cc1 returned ASAP1 inh 5, Rev-erbA mod 0, HGIII-sPLA2 inh 0, bovine MsrA act -1, ARFGAP1 inh -6 and MsrA inhibitor 1.
`CC1(C)CC(=O)C=C(c2ccc(-c3ccc4[nH]ccc4c3)cc2)C1=O` gave ASAP1 inh 11, Rev-erbA mod 1, HGIII-sPLA2 inh -24, bovine MsrA act -1, ARFGAP1 inh -2 and MsrA inhibitor 0.
For Cc1nn(C)c(Cl)c1/C=N/OC(=O)c1ccccc1 the results were ASAP1 inh -6, Rev-erbA mod -8, HGIII-sPLA2 inh 3, bovine MsrA act -2, ARFGAP1 inh 32*, MsrA inhibitor 0 and ARFGAP1 confirm -4.
`O=C(CSc1ccc(Cl)cc1)Nc1ccc(-c2nc3ccccc3[nH]2)cc1` gave ASAP1 inh 3, Rev-erbA mod -3, HGIII-sPLA2 inh 8, bovine MsrA act -4, ARFGAP1 inh 25*, MsrA inhibitor 3 and ARFGAP1 confirm 24.
FC(F)Oc1ccc(NC(=S)NC23CC4CC(CC(C4)C2)C3)cc1 was read as ASAP1 inh -4, Rev-erbA mod 1, HGIII-sPLA2 inh 7, bovine MsrA act -2, ARFGAP1 inh 25*, MsrA inhibitor 0 and ARFGAP1 confirm 8.
C=CCn1cccc(C(=O)Nc2ccc(OC)cc2)c1=O was read as ASAP1 inh -19, Rev-erbA mod 2, HGIII-sPLA2 inh -3, bovine MsrA act -4, ARFGAP1 inh -9 and MsrA inhibitor 1.
CC(C)NC(=O)Cn1c(SCC(=O)N2c3ccccc3CC2C)nc2ccccc21 (centres undefined) was read as ASAP1 inh 1, Rev-erbA mod 3, HGIII-sPLA2 inh -1, bovine MsrA act -7, ARFGAP1 inh 31*, MsrA inhibitor 0 and ARFGAP1 confirm 1.
COc1ccc(Br)cc1C=NNC(=O)c1ccncc1 was read as Rev-erbA mod -1 and HGIII-sPLA2 inh 3.
c1ccc2c(c1)COc1c3ncccc3nn1-2 was read as ASAP1 inh 2, Rev-erbA mod 5, HGIII-sPLA2 inh 3, bovine MsrA act -5, ARFGAP1 inh active, MsrA inhibitor 1 and ARFGAP1 confirm -2.
`CCS(=O)(=O)C(=C1NCCO1)S(=O)(=O)CC` gave ASAP1 inh -1, Rev-erbA mod -4, HGIII-sPLA2 inh 7, bovine MsrA act -13, ARFGAP1 inh 25*, MsrA inhibitor 0 and ARFGAP1 confirm -4.
`O=C(Cn1c2ccc(F)cc2c2nc3n(c(=O)c21)CCS3)Nc1ccc(Cl)cc1F` gave ASAP1 inh 20, Rev-erbA mod 0, HGIII-sPLA2 inh -1, bovine MsrA act -2, ARFGAP1 inh 42*, MsrA inhibitor -1 and ARFGAP1 confirm 57*.
`O=S1(=O)c2ccccc2-c2c(nnn2CC2CCCCC2)CN1C1CC1` gave Rev-erbA mod -5 and HGIII-sPLA2 inh 1.
`CCSCCOC(=O)C1=C(C)NC(=O)NC1c1cccc(OC)c1OC` (centres undefined) gave ASAP1 inh 1, Rev-erbA mod 2, HGIII-sPLA2 inh 3, bovine MsrA act -2, ARFGAP1 inh 26*, MsrA inhibitor -1 and ARFGAP1 confirm 1.
For O=C(CCCc1ccccc1)N=C1SC2CS(=O)(=O)CC2N1c1ccccc1F (centres undefined) the results were ASAP1 inh 9, Rev-erbA mod 0, HGIII-sPLA2 inh -2, bovine MsrA act -3, ARFGAP1 inh 29*, MsrA inhibitor 1 and ARFGAP1 confirm 0.
For COc1ccc(-c2nc(CS(=O)(=O)CC(=O)Nc3cccc(C(C)=O)c3)c(C)o2)cc1 the results were ASAP1 inh 16, Rev-erbA mod 5, HGIII-sPLA2 inh -22, bovine MsrA act -3, ARFGAP1 inh 27*, MsrA inhibitor -1 and ARFGAP1 confirm 12.
